Results taken from ChEMBL document CHEMBL4725436, “Gibberellin JRA-003: A Selective Inhibitor of Nuclear Translocation of IKKα” (ACS Med Chem Lett, 2020).

Columns and labels:
[1] = test system: CA46; assay: Cytotoxicity against human CA46 cells assessed as reduction in cell viability measured after 24 hrs by CellTiter-Glo luminescent assay; format: functional, cell-based; details: CA46, 24 h
In short: (§1)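 High-throughput viability screen of test agents across a panel of 22 cancerous and noncancerous human cell lines. Viability was read by CellTiter-Glo luminescence.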

[2] = Inhibition of IKKalpha/IKKbeta in human HEK293T cells transfected with firefly luciferase gene assessed as inhibition of TNF-alpha-stimulated NF-kappaB signalling preincubated for 1 hr followed by TNF alpha stimulation measured after 3 hrs by luciferase reporter gene assay; format: cell-based; details: HEK-293T
In short: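 Commercial NF-κB-driven luciferase reporter assay in HEK 293T cells stimulated with TNFα. EC50 was derived from the luminescence readout.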

[3] = test system: HEK-293T; assay: Cytotoxicity against human HEK293T cells assessed as reduction in cell viability measured after 24 hrs by CellTiter-Glo luminescent assay; format: cell-based; in short: as §1
[4] = Cytotoxicity against human Hs578Bst cells assessed as reduction in cell viability measured after 24 hrs by CellTiter-Glo luminescent assay; format: cell-based; in short: as §1
[5] = Cytotoxicity against human Hs888Lu cells assessed as reduction in cell viability measured after 24 hrs by CellTiter-Glo luminescent assay; format: cell-based; in short: as §1
[6] = Cytotoxicity against human Hs895SK cells assessed as reduction in cell viability measured after 24 hrs by CellTiter-Glo luminescent assay; format: cell-based; details: Hs 895.Sk; in short: as §1
[7] = Cytotoxicity against human Hs895T cells assessed as reduction in cell viability measured after 24 hrs by CellTiter-Glo luminescent assay; format: functional, cell-based; in short: as §1
[8] = test system: Hs-578T; assay: Cytotoxicity against human Hs-578T cells assessed as reduction in cell viability measured after 24 hrs by CellTiter-Glo luminescent assay; format: functional, cell-based; in short: as §1
[9] = test system: PSN1; assay: Cytotoxicity against human PSN1 cells assessed as reduction in cell viability measured after 24 hrs by CellTiter-Glo luminescent assay; format: functional, cell-based; details: PSN1, 24 h; in short: as §1
[10] = test system: HCC1599; assay: Cytotoxicity against human HCC1599 cells assessed as reduction in cell viability measured after 24 hrs by CellTiter-Glo luminescent assay; format: functional, cell-based; details: HCC1599, 24 h; in short: as §1
[11] = test system: RCK8; assay: Cytotoxicity against human RC-K8 cells assessed as reduction in cell viability measured after 24 hrs by CellTiter-Glo luminescent assay; format: functional, cell-based; details: RCK8, 24 h; in short: as §1
[12] = test system: SUD4; assay: Cytotoxicity against human SU-DHL-4 cells assessed as reduction in cell viability measured after 24 hrs by CellTiter-Glo luminescent assay; format: functional, cell-based; details: SU-DHL-4, 24 h; in short: as §1
[13] = test system: NCI-H446; assay: Cytotoxicity against human NCI-H446 cells assessed as reduction in cell viability measured after 24 hrs by CellTiter-Glo luminescent assay; format: functional, cell-based; details: NCI-H446, 24 h; in short: as §1

C=C1[C@@H](O)[C@]23C[C@@]1(O)CC[C@H]2[C@@]12C=C[C@H](O)[C@@](C)(C(=O)O1)[C@H]2[C@@H]3C(=O)OC
> 100 µM: EC50 [2]
> 10 µM: IC50 [1] | IC50 [3] | IC50 [4] | IC50 [5] | IC50 [6] | IC50 [7] | IC50 [8] | IC50 [9] | IC50 [10] | IC50 [11] | IC50 [12] | IC50 [13]

C=C1C[C@]23C[C@@]1(O)CC[C@H]2c1ccc(O/C=C/C(=O)OC)c(C)c1[C@@H]3C(=O)OC
> 100 µM: EC50 [2]
> 10 µM: IC50 [1] | IC50 [3] | IC50 [4] | IC50 [5] | IC50 [6] | IC50 [7] | IC50 [8] | IC50 [9] | IC50 [10] | IC50 [11] | IC50 [12] | IC50 [13]

C=C1C(=O)[C@@]2(C)CC[C@@H]3c4cccc(C)c4[C@H](C(=O)OC)[C@@]13C2
1.1 µM: EC50 [10]
55 µM: EC50 [2]
1.9 µM: EC50 [11]
> 10 µM: IC50 [3] | IC50 [4] | IC50 [5] | IC50 [7] | IC50 [9]
0.69 µM: EC50 [12]
0.46 µM: EC50 [1]
4.8 µM: EC50 [8]
9.5 µM: EC50 [6]
2.9 µM: EC50 [13]

C=C1[C@@H](O)[C@]23C[C@@]1(O)CC[C@H]2c1ccc(O)c(C)c1[C@@H]3C(=O)OC
> 10 µM: IC50 [1] | IC50 [3] | IC50 [4] | IC50 [5] | IC50 [6] | IC50 [7] | IC50 [8] | IC50 [9] | IC50 [10] | IC50 [11] | IC50 [12] | IC50 [13]
> 100 µM: EC50 [2]

C=C1[C@@H]2OC(=O)[C@H]3[C@@H]4[C@@]5(C)C(=O)C=C[C@@]4(OC5=O)[C@@H]4CC[C@]1(O)C[C@]234
3.7 µM: EC50 [1]
57 µM: EC50 [2]
3 µM: EC50 [12]
5.9 µM: EC50 [13]
5.5 µM: EC50 [10]
4.3 µM: EC50 [11]
> 10 µM: IC50 [3] | IC50 [4] | IC50 [5] | IC50 [6] | IC50 [7] | IC50 [8] | IC50 [9]

C=C1[C@@H]2OC(=O)[C@H]3c4c(C)cccc4[C@@H]4CC[C@]1(O)C[C@@]243
> 100 µM: EC50 [2]
> 10 µM: IC50 [1] | IC50 [3] | IC50 [4] | IC50 [5] | IC50 [6] | IC50 [7] | IC50 [8] | IC50 [9] | IC50 [10] | IC50 [11] | IC50 [12] | IC50 [13]

Cc1cccc2c1[C@H](C(=O)O)[C@@]13CC(=O)[C@@](C)(CC[C@H]21)C3
> 10 µM: IC50 [1] | IC50 [3] | IC50 [4] | IC50 [5] | IC50 [6] | IC50 [7] | IC50 [8] | IC50 [9] | IC50 [10] | IC50 [11] | IC50 [12] | IC50 [13]
> 100 µM: EC50 [2]

C=C1C[C@]23C[C@@]1(O)CC[C@H]2c1cc(Br)c(O)c(C)c1[C@@H]3C(=O)OC
> 100 µM: EC50 [2]
> 10 µM: IC50 [1] | IC50 [3] | IC50 [4] | IC50 [5] | IC50 [6] | IC50 [7] | IC50 [8] | IC50 [9] | IC50 [10] | IC50 [11] | IC50 [12] | IC50 [13]

C=C1C[C@]23C[C@@]1(O)CC[C@H]2c1cc2c(C(=O)OC)coc2c(C)c1[C@@H]3C(=O)OC
> 100 µM: EC50 [2]
> 10 µM: IC50 [1] | IC50 [3] | IC50 [4] | IC50 [5] | IC50 [6] | IC50 [7] | IC50 [8] | IC50 [9] | IC50 [10] | IC50 [11] | IC50 [12] | IC50 [13]

COC(=O)[C@H]1c2c(cc3ccoc3c2C)[C@@H]2CC[C@@]3(C)C[C@]21CC3=O
> 10 µM: IC50 [1] | IC50 [3] | IC50 [4] | IC50 [5] | IC50 [6] | IC50 [7] | IC50 [8] | IC50 [9] | IC50 [10] | IC50 [11] | IC50 [12] | IC50 [13]
> 100 µM: EC50 [2]
